ChEMBL document CHEMBL4257497, “Design, synthesis and biological evaluation of novel 1,3-diarylpyrazoles as cyclooxygenase inhibitors, antiplatelet and anticancer agents” (Medchemcomm, 2018)

Legend:
HCT-116 = assay: Cytotoxicity against human HCT116 cells after 72 hrs by SRB assay; format: functional, cell-based
Procedure, shortened: (§1)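 Cells cultured in DMEM with 10% FBS, 1% non-essential amino acids, penicillin/streptomycin, 37 °C, 5% CO2. 2000–3000 cells per well seeded, grown 24 h, then exposed 72 h to compound (DMSO) at 40, 20, 10, 5, 2.5 μM. TCA fixation, 0.4% SRB stain, unbound dye washed off with 1% acetic acid, bound dye dissolved in 10 mM Tris base, absorbance 515 nm. IC50 against DMSO controls, triplicate.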

Huh-7 = assay: Cytotoxicity against human HuH7 cells after 72 hrs by SRB assay; format: functional, cell-based; procedure, shortened: as §1
MCF7 = assay: Cytotoxicity against human MCF7 cells after 72 hrs by SRB assay; format: functional, cell-based; procedure, shortened: as §1
Platelet [1] = assay: Antiplatelet activity in human platelet rich plasma assessed as inhibition of arachidonic acid-induced platelet aggregation at 100 uM preincubated for 5 mins followed by arachidonic acid addition measured for 3 mins by aggregometric analysis relative to control; format: functional
Procedure, shortened: (§2)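 Citrated venous blood (3.2% citrate, 1:9) from healthy donors free of antiplatelet drugs for 10 days; PRP from 800 rpm 10 min spin, PPP from 1500 rpm 10 min; count set to 3.8 × 10^5 platelets […]. PRP stirred at 1100 rpm, 37 °C; compound in DMSO (1% carrier) 5 min before agonist (AA final 700 μM; collagen 5 μg ml−1). Turbidimetric read, triplicate; % inhibition versus DMSO-treated maximum aggregation.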

[2] = molecular target: T1, COX1 (Prostaglandin G/H synthase 1) (Ovis aries, UniProt P05979); assay: Inhibition of sheep COX1 at 10 uM assessed as reduction in PGE2 formation using arachidonic acid as substrate by enzyme immunoassay relative to control; conditions: probe arachidonic acid
T1 sequence (P05979 whole entry): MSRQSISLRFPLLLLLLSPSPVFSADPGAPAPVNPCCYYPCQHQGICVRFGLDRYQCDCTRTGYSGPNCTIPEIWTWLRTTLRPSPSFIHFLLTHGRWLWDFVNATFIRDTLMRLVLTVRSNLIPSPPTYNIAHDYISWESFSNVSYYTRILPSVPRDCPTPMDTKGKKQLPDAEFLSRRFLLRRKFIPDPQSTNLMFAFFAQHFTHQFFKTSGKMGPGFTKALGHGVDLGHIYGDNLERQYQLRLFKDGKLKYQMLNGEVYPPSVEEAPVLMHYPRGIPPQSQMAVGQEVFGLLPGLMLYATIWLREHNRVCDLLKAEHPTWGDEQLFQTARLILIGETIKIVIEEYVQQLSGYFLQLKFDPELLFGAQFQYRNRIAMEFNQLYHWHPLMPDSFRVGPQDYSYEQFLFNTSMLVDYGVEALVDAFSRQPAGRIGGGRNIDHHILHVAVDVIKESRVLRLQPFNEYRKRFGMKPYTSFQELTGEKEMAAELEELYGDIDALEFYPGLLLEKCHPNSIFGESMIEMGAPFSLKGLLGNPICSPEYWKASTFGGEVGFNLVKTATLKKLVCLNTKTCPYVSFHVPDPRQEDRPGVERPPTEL
Procedure, shortened: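 Recombinant ovine COX-1, test agent at 10 μM, arachidonic acid as substrate. PGE2 formed is measured by competitive EIA (PGE2–acetylcholinesterase tracer, monoclonal anti-PGE2, Ellman's reagent, absorbance 412 nm) and quantified from an 8-point PGE2 standard curve. Result given as % inhibition of enzyme activity.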

Platelet [3] = assay: Antiplatelet activity in human platelet rich plasma assessed as inhibition of collagen-induced platelet aggregation at 100 uM preincubated for 5 mins followed by arachidonic acid addition measured for 3 mins by aggregometric analysis relative to control; format: functional; procedure, shortened: as §2
Platelet [4] = assay: Antiplatelet activity in human platelet rich plasma assessed as inhibition of arachidonic acid-induced platelet aggregation preincubated for 5 mins followed by arachidonic acid addition measured for 3 mins by aggregometric analysis; format: functional, cell-based
[5] = Homo sapiens, HCT-116, 72 h, read-out: IC50
[6] = Homo sapiens, Huh-7, 72 h, read-out: IC50
[7] = Homo sapiens, MCF7, 72 h, read-out: IC50

| SMILES | IC50 (HCT-116; [5]) [µM] | IC50 (Huh-7; [6]) [µM] | IC50 (MCF7; mcf7) | inhibition at 100 µM (Platelet [1]) [%] | inhibition at 10 µM [2] [%] | inhibition at 100 µM (Platelet [3]) [%] | IC50 (MCF7; [7]) [µM] | IC50 (Platelet [4]) [µM] | IC50 (HCT-116; hct-116) | IC50 (Huh-7; huh-7) |
| --- | --- | --- | --- | --- | --- | --- | --- | --- | --- | --- |
| Cc1nccn1CCNC(=O)/C=C/c1cn(-c2ccccc2)nc1-c1ccncc1 | 12.6 | 21 | Not Active | 2.54 | 16.9 | 35 |  |  |  |  |
| Cc1nccn1CCCNC(=O)/C=C/c1cn(-c2ccccc2)nc1-c1cccnc1 | 21.4 | 13.4 |  | 1.24 | 0.32 | 60.3 | 25.1 |  |  |  |
| CS(=O)(=O)c1ccc(-n2cc(/C=C/C(=O)NCc3ccccn3)c(-c3cccnc3)n2)cc1 | 27 | 24.7 | Not Active | 8.92 | 10.7 | 59.8 |  |  |  |  |
| O=C(/C=C/c1cn(-c2ccccc2)nc1-c1ccncc1)NCc1ccccn1 | 20.4 | 14.7 | Not Active | 100 | 5.96 | 41.6 |  | 78.3 |  |  |
| O=C(/C=C/c1cn(-c2ccccc2)nc1-c1cccnc1)NCc1cccnc1 | 21.6 | 21 |  | 1.26 | 5.56 | 63.3 | 30.9 |  |  |  |
| O=C(/C=C/c1cn(-c2ccccc2)nc1-c1cccnc1)NCCc1ccncc1 | 26.7 | 14.5 | Not Active | 11.3 | 10.2 | 75.9 |  |  |  |  |
| COc1ccc2c(c1)c(CC(=O)O)c(C)n2C(=O)c1ccc(Cl)cc1 [INDOMETHACIN] |  |  |  |  | 69.5 |  |  |  |  |  |
| Cc1nccn1CCNC(=O)/C=C/c1cn(-c2ccc(S(C)(=O)=O)cc2)nc1-c1cccnc1 |  |  | Not Active | 14.3 | 29.6 | 8.6 |  |  | Not Active | Not Active |
| O=C(/C=C/c1cn(-c2ccccc2)nc1-c1cccnc1)NCCc1ccccn1 | 14.2 | 18.9 |  | 3.68 | 3.21 | 21.9 | 24.9 |  |  |  |
| CS(=O)(=O)c1ccc(-n2cc(/C=C/C(=O)NCc3ccncc3)c(-c3cccnc3)n2)cc1 | 31.7 |  | Not Active | 6.2 | 12.5 | 40.9 |  |  |  | Not Active |
| O=C(/C=C/c1cn(-c2ccccc2)nc1-c1ccncc1)NCc1cccnc1 | 14.6 |  | Not Active | 43.3 | 13.7 | 63.4 |  |  |  | Not Active |
| CS(=O)(=O)c1ccc(-n2cc(/C=C/C(=O)NCCCn3ccnc3)c(-c3cccnc3)n2)cc1 |  |  | Not Active | 82.4 | 40.5 | 52.6 |  |  | Not Active | Not Active |
| O=C(/C=C/c1cn(-c2ccccc2)nc1-c1cccnc1)NCCCn1ccnc1 | 17.6 | 14.3 |  | 16.1 | 0.12 | 86.5 | 15.4 |  |  |  |
| CC(=O)Oc1ccccc1C(=O)O [ASPIRIN] |  |  |  | 100 |  | 100 |  | 7.7 |  |  |
| Cc1nccn1CCCNC(=O)/C=C/c1cn(-c2ccc(S(C)(=O)=O)cc2)nc1-c1cccnc1 |  |  | Not Active | 19.5 | 36.8 | 11.1 |  |  | Not Active | Not Active |
| O=c1[nH]cc(F)c(=O)[nH]1 [FLUOROURACIL] |  |  |  |  |  |  | 1.4 |  |  |  |
| O=C(/C=C/c1cn(-c2ccccc2)nc1-c1cccnc1)NCc1ccncc1 |  | 24.4 | Not Active | 4.54 | 11.6 | 36.6 |  |  | Not Active |  |
| Cc1nccn1CCCNC(=O)/C=C/c1cn(-c2ccccc2)nc1-c1ccncc1 | 10.8 | 21.1 | Not Active | 7.91 | 5.41 | 41.3 |  |  |  |  |
| CS(=O)(=O)c1ccc(-n2cc(/C=C/C(=O)NCCc3cccnc3)c(-c3cccnc3)n2)cc1 |  |  | Not Active | 14.6 | 1.31 | 70.3 |  |  | Not Active | Not Active |
| O=C(/C=C/c1cn(-c2ccccc2)nc1-c1cccnc1)NCc1ccccn1 | 24.5 | 18.5 |  | 0 | 11.3 | 56.5 | 27.8 |  |  |  |
| O=C(/C=C/c1cn(-c2ccccc2)nc1-c1cccnc1)NCCc1cccnc1 | 16.9 | 8.1 |  | 0 | 0.45 | 76.6 | 30.8 |  |  |  |
| Cc1nccn1CCNC(=O)/C=C/c1cn(-c2ccccc2)nc1-c1cccnc1 | 20 | 25.6 |  | 0 | 2.46 | 15.5 | 21.8 |  |  |  |
| O=C(/C=C/c1cn(-c2ccccc2)nc1-c1ccncc1)NCCc1ccncc1 | 7.1 | 6.5 |  | 71.4 | 26.6 | 74.6 | 11 |  |  |  |
| O=C(/C=C/c1cn(-c2ccccc2)nc1-c1ccncc1)NCc1ccncc1 | 19.9 | 32.6 | Not Active | 4.96 | 5.82 | 50.1 |  |  |  |  |
